≈ marks a conversion by molar mass, not a printed value. Numbered stars: 1 amine (or outer) side, 2 acyl side, 3 side chain; on linkers, the order of the positions; unused ones are H or OH. Bridge positions count the residues as written; N and C are the ends. Square brackets hold non-standard residues; d marks the D form. Peptide text beside a SMILES is read from it. I, II: the chains in the order shown. Actinocin(1to9) = Cc1c2oc3c(C)ccc(C(=O)[*:2])c3nc-2c(C(=O)[*:1])c(N)c1=O; NMeV = CN[C@H](C(=O)O)C(C)C; Sar = CNCC(=O)O
Tests used:
RAW264.7 [1] = assay: Antiinflammatory activity in LPS-stimulated mouse RAW264.7 cells assessed as effect on TNFalpha formation at 30 uM pretreated 1 hr before LPS challenge measured after 24 hrs; assay type: functional
Outline: (§1)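 Medium from RAW 264.7 macrophages (2 × 10⁵ cells/well, adhered overnight) pretreated 1 h at 37 °C with drug or 0.5% DMSO vehicle and then given 1 µg/mL LPS (E. coli 0111:B4) for 24 h. Supernatant stored at -70 °C, and TNF-α quantified by ELISA kit per manufacturer. Mean ± SEM, n = 3.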

[2] = Cytotoxicity against human Hep3B cells by MTT assay; assay type: functional, Hep 3B2; settings: read-out: ED50 (the source's name)
Outline: (§2)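 Human lines from ATCC grown in DMEM with 10% FBS, 2 mM L-glutamine, penicillin and streptomycin, plus 10 mM HEPES pH 7.3 for the assay. (1-3) × 10³ cells/well, 6 h attachment, then drug exposure for 6 days at 37 °C. MTT added for 4 h, cells lysed in 10% SDS/0.01 M HCl, A550 read. Death calculated as percent MTT inhibition.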

HepG2 = assay: Cytotoxicity against human HepG2 cells by MTT assay; assay type: functional; settings: read-out: ED50 (the source's name); outline: as §2
HT-29 = assay: Cytotoxicity against human HT-29 cells by MTT assay; assay type: functional; settings: read-out: ED50 (the source's name)
Outline: (§3)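 Cells grown in DMEM with 10% FBS plus antibiotics; assay medium supplemented with 10 mM HEPES pH 7.3, 37 °C CO2 incubator. (1-3) × 10³ cells/100 µL seeded, 6 h attachment, drug exposure 6 days. MTT added for 4 h at 37 °C, cells lysed in 10% SDS/0.01 M HCl, A550 read; cell death expressed as % MTT inhibition versus cell-only and medium-blank wells.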

[3] = Cytotoxicity against mouse 212 cells by MTT assay; assay type: functional; settings: read-out: ED50 (the source's name)
Outline: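 Ha-ras-inducible NIH/3T3-derived 212 cells maintained in MEM alpha with 10% FBS and antibiotics, with 10 mM HEPES pH 7.3 added for the assay. Seeded at (1-3) × 10³ cells/well, allowed 6 h to attach, then exposed to drug 6 days at 37 °C. MTT pulse 4 h, SDS/HCl lysis, absorbance at 550 nm. Cell death expressed as percent MTT inhibition.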

RAW264.7 [4] = assay: Antiinflammatory activity in LPS-stimulated mouse RAW264.7 cells assessed as effect on NO production pretreated 1 hr before LPS challenge measured after 24 hrs; assay type: functional, cell-based
Outline: (§4)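 RAW 264.7 cells in DMEM with 10% FBS and antibiotics, 2 × 10⁵ cells/well, adhered overnight. Pretreated 1 h at 37 °C with drug or vehicle (final DMSO 0.5%), then stimulated with 1 µg/mL E. coli 0111:B4 LPS for 24 h. Medium nitrite measured by Griess reaction (sulfanilamide, HCl, naphthylethylenediamine, 10 min room temperature, A550) against a NaNO2 standard curve. Mean ± SEM, n = 3.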

SiHa = assay: Cytotoxicity against human SiHa cells by MTT assay; assay type: functional; settings: for EC50: Homo sapiens, SiHa, read-out: ED50 (the source's name); outline: as §2
Ca-Ski = assay: Cytotoxicity against human CaSKi cells by MTT assay; assay type: functional; settings: read-out: ED50 (the source's name); outline: as §2
RAW264.7 [5] = assay: Antiinflammatory activity in LPS-stimulated mouse RAW264.7 cells assessed as effect on TNFalpha formation pretreated 1 hr before LPS challenge measured after 24 hrs; assay type: functional, cell-based; outline: as §1
RAW264.7 [6] = assay: Antiinflammatory activity in LPS-stimulated mouse RAW264.7 cells assessed as effect on NO production at 30 uM pretreated 1 hr before LPS challenge measured after 24 hrs; assay type: functional; outline: as §4
HCT-116 = assay: Cytotoxicity against human HCT116 cells by MTT assay; assay type: functional; settings: read-out: ED50 (the source's name); outline: as §3
RAW264.7 [7] = assay: Antiinflammatory activity in LPS-stimulated mouse RAW264.7 cells assessed as effect on NO production at 10 uM pretreated 1 hr before LPS challenge measured after 24 hrs; assay type: functional; outline: as §4
[8] = Cytotoxicity against human MCF7-ras cells by MTT assay; assay type: functional; settings: read-out: ED50 (the source's name); outline: as §3
RAW264.7 [9] = assay: Antiinflammatory activity in LPS-stimulated mouse RAW264.7 cells assessed as effect on NO production at 1 uM pretreated 1 hr before LPS challenge measured after 24 hrs; assay type: functional; outline: as §4
MCF7 = assay: Cytotoxicity against human MCF7 cells by MTT assay; assay type: functional; settings: read-out: ED50 (the source's name); outline: as §3
RAW264.7 [10] = assay: Antiinflammatory activity in LPS-stimulated mouse RAW264.7 cells assessed as effect on TNFalpha formation at 0.3 uM pretreated 1 hr before LPS challenge measured after 24 hrs; assay type: functional; outline: as §1
RAW264.7 [11] = assay: Antiinflammatory activity in LPS-stimulated mouse RAW264.7 cells assessed as effect on NO production at 0.3 uM pretreated 1 hr before LPS challenge measured after 24 hrs; assay type: functional; outline: as §4
RAW264.7 [12] = assay: Antiinflammatory activity in LPS-stimulated mouse RAW264.7 cells assessed as effect on TNFalpha formation at 0.1 uM pretreated 1 hr before LPS challenge measured after 24 hrs; assay type: functional; outline: as §1
RAW264.7 [13] = assay: Antiinflammatory activity in LPS-stimulated mouse RAW264.7 cells assessed as effect on NO production at 3 uM pretreated 1 hr before LPS challenge measured after 24 hrs; assay type: functional
Outline: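 RAW 264.7 cells at 2 × 10⁵ per well in DMEM/10% FBS, adhered overnight. Pretreated 1 h at 37 °C with drug or vehicle (DMSO fixed at 0.5% final), then LPS (E. coli 0111:B4) 1 µg/mL for 24 h. Medium nitrite measured by Griess reaction (10 min RT, A550) against NaNO2 standard curve; mean ± SEM, n = 3, compared with control.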

SMILES	inhibition at 30 µM (RAW264.7 [1])	EC50 [2]	EC50 (HepG2)	EC50 (HT-29)	EC50 [3]	EC50 (HCT-116)	further results
COc1cc2c(O[C@@H]3OC[C@](O)(CO[C@@H]4OC[C@@H](O)[C@H](O)[C@H]4O)[C@H]3O[C@H]3OC[C@@H](O)[C@@H](O[C@@H]4OC[C@](O)(CO)[C@H]4O)[C@@H]3O)c3c(c(-c4ccc5c(c4)OCO5)c2cc1OC)C(=O)OC3	-26%						
COc1cc2c(O[C@@H]3OC[C@](O)(CO[C@@H]4OC[C@@H](O)[C@H](O)[C@H]4O)[C@H]3O[C@H]3OC[C@@H](O)[C@@H](O)[C@@H]3O)c3c(c(-c4ccc5c(c4)OCO5)c2cc1OC)C(=O)OC3	18.7%						
COc1cc2c(O[C@@H]3OC[C@](O)(CO)[C@H]3O[C@H]3OC[C@@H](O)[C@@H](O)[C@@H]3O)c3c(c(-c4ccc5c(c4)OCO5)c2cc1OC)C(=O)OC3		3.1 µg/mL (≈ 4.81 µM)	3.9 µg/mL (≈ 6.05 µM)	6.7 µg/mL (≈ 10.4 µM)	3.1 µg/mL (≈ 4.81 µM)		
CC(=N)NCc1cccc(CN)c1 [1400W]							IC50 (RAW264.7 [4]): 3100 nM
Cc1c2oc3c(C)ccc(C(=O)N[C@@H]4C(=O)N[C@H](C(C)C)C(=O)N5CCC[C@H]5C(=O)N(C)CC(=O)N(C)[C@@H](C(C)C)C(=O)O[C@@H]4C)c3nc-2c(C(=O)N[C@@H]2C(=O)N[C@H](C(C)C)C(=O)N3CCC[C@H]3C(=O)N(C)CC(=O)N(C)[C@@H](C(C)C)C(=O)O[C@@H]2C)c(N)c1=O [DACTINOMYCIN] (I: T[dV]P[Sar][NMeV] / II: T[dV]P[Sar][NMeV]; ester I:1-I:C, II:1-II:C; linker I:N-II:N via Actinocin(1to9))							ED50 (SiHa): 8.1 ×10⁻⁴ ug/ml; EC50 (Ca-Ski): 0.0019 µg/mL (≈ 0.00151 µM)
C[C@@H]1C[C@H]2[C@@H]3CCC4=CC(=O)C=C[C@]4(C)[C@@]3(F)[C@@H](O)C[C@]2(C)[C@@]1(O)C(=O)CO [DEXAMETHASONE]							IC50 (RAW264.7 [5]): 700 nM
COc1cc2c(O)c3c(c(-c4ccc5c(c4)OCO5)c2cc1OC)C(=O)OC3 [DIPHYLLIN]	-22.2%	3.6 µg/mL (≈ 9.46 µM)	0.4 µg/mL (≈ 1.05 µM)	2.5 µg/mL (≈ 6.57 µM)	2.7 µg/mL (≈ 7.1 µM)	0.8 µg/mL (≈ 2.1 µM)	inhibition at 30 µM (RAW264.7 [6]): -0.5%; inhibition at 10 µM (RAW264.7 [7]): -28.4%
O=c1[nH]cc(F)c(=O)[nH]1 [FLUOROURACIL]		0.0715 µg/mL (≈ 0.55 µM)	0.033 µg/mL (≈ 0.254 µM)	0.074 µg/mL (≈ 0.569 µM)		0.48 µg/mL (≈ 3.69 µM)	
COc1cc2c(OC)c3c(c(-c4ccc5c(c4)OCO5)c2cc1OC)C(=O)OC3 [JUSTICIDIN A]		0.029 µg/mL (≈ 0.0735 µM)	0.02 µg/mL (≈ 0.0507 µM)		0.0227 µg/mL (≈ 0.0576 µM)		EC50 (SiHa): 0.0074 µg/mL (≈ 0.0188 µM); EC50 [8]: 0.074 µg/mL (≈ 0.188 µM); inhibition at 1 µM (RAW264.7 [9]): 19.8%; EC50 (MCF7): 0.39 µg/mL (≈ 0.989 µM); EC50 (Ca-Ski): 0.003 µg/mL (≈ 0.00761 µM); inhibition at 0.3 µM (RAW264.7 [10]): -158%; inhibition at 0.3 µM (RAW264.7 [11]): 20.3%; inhibition at 0.1 µM (RAW264.7 [12]): -6%
COc1cc2c(O[C@@H]3OC[C@](O)(CO)[C@H]3O)c3c(c(-c4ccc5c(c4)OCO5)c2cc1OC)C(=O)OC3 [TUBERCULATIN]		0.014 µg/mL (≈ 0.0273 µM)	0.04 µg/mL (≈ 0.0781 µM)	0.29 µg/mL (≈ 0.566 µM)		0.28 µg/mL (≈ 0.546 µM)	EC50 (SiHa): 0.12 µg/mL (≈ 0.234 µM); EC50 [8]: 0.09 µg/mL (≈ 0.176 µM); EC50 (MCF7): 0.97 µg/mL (≈ 1.89 µM); inhibition at 3 µM (RAW264.7 [13]): 16.9%

— ChEMBL document CHEMBL1148106, “Potent cytotoxic lignans from Justicia procumbens and their effects on nitric oxide and tumor necrosis factor-alpha production in mouse macrophages” (J Nat Prod, 2002)
